Data: paper PMC5987874 (The Journal of General Physiology, 2018)
Changes are numbered by the printed parent chain. Several values for one entry are separate records, joined by “and”; a condition that tells them apart may be missing. Identical values can stand only once. Like-named read-outs stand apart in the source and are kept apart here.

Key:
Experiment in all cases: Whole-cell voltage clamp, Zn^2+ modulation of GAQ gating
Assay type in all cases: cell-based
[1] = biological target: T1, human Hv1 E119H-H140A-H193A (Homo sapiens, UniProt Q96D96, E119H/H140A/H193A)
T1 sequence (Q96D96 1-273 E119H/H140A/H193A): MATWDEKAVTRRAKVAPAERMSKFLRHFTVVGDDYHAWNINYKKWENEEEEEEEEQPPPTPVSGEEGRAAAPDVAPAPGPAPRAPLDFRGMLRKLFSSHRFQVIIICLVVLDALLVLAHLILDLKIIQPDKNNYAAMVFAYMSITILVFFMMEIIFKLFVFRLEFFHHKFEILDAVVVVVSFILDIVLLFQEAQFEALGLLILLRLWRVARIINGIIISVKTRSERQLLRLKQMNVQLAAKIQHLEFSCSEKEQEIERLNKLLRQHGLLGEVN
Outline: (§1)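 Whole-cell patch clamp at ~21°C. Pipette and bath (mM): ~80 TMA-MeSO3, 100 Bis-Tris, 8 HCl, pH 6.5, 310–320 mOsm. ZnCl2 was diluted into bath solution and applied by gravity superfusion, at least 2 min per change. Test step voltage was set per construct from its V0.5. G_STEP = end-of-step current/(V−V_REV). Effect = 1 − G_Zn/G_control, fitted to the Hill equation. IC50 and nH are means ± SEM from separate cells. ΔpIC50 was tested by unpaired t test, P<0.05.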

[2] = biological target: T2, human Hv1 D123H (D^1.62H) (Homo sapiens, UniProt Q96D96, D123H)
T2 sequence (Q96D96 1-273 D123H): T1 sequence (Q96D96 1-273 E119H/H140A/H193A) with H119E, D123H, A140H, A193H
Outline: as §1

[3] = biological target: T3, human Hv1 H140A-D185H-H193A (Homo sapiens, UniProt Q96D96, D185H/H140A/H193A)
T3 sequence (Q96D96 1-273 H140A/D185H/H193A): T1 sequence (Q96D96 1-273 E119H/H140A/H193A) with H119E, D185H
Outline: as §1

[4] = biological target: T4, human Hv1 E119H-H140A-D185H-H193A (Homo sapiens, UniProt Q96D96, D185H/E119H/H140A/H193A)
T4 sequence (Q96D96 1-273 E119H/H140A/D185H/H193A): T1 sequence (Q96D96 1-273 E119H/H140A/H193A) with D185H
Outline: as §1

human Hv1 D185A-H193A = biological target: T5, human Hv1 D185A-H193A (Homo sapiens, UniProt Q96D96, D185A/H193A)
T5 sequence (Q96D96 1-273 D185A/H193A): T1 sequence (Q96D96 1-273 E119H/H140A/H193A) with H119E, A140H, D185A
Outline: as §1

human Hv1 D112H = biological target: T6, human Hv1 D112H (Homo sapiens, UniProt Q96D96, D112H)
T6 sequence (Q96D96 1-273 D112H): T1 sequence (Q96D96 1-273 E119H/H140A/H193A) with D112H, H119E, A140H, A193H
Outline: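 Zn2+ effect was read from tail current, not end-of-step current. Whole-cell recording at ~21°C with pH 6.5 pipette and bath solutions (mM: ~80 TMA-MeSO3, 100 Bis-Tris, 8 HCl). ZnCl2 was diluted in bath solution and gravity-superfused, at least 2 min per change. Concentration–response was fitted to the Hill equation, with IC50 values from separate cells. ΔpIC50 was compared by unpaired Student's t test, P<0.05.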

- Mean ΔpIC50 = (pIC50_1 - pIC50_2) ([1]; E119H-H140A-H193A vs H140A-H193A, positive = increase in Zn^2+ potency): 2.4 and 2.39
- nH, fit of the mean data to a Hill function ([1]; Fig. 4A): 0.7
- Hill value ([1]; VSTEP 60 mV): 0.84
- pIC50 ([1]; VSTEP 60 mV, calculated as log (IC50)): 5.15
- change of Zn^2+ IC50 ([1]; from H140A-H193A to E119H-H140A-H193A): 2.4 fold
- IC50 ([1]; read-out: IC50, fit of the mean data to a Hill function, Fig. 4A): 7.6 µM
- IC50 ([1]; read-out: Mean IC50 @ VSTEP, VSTEP 60 mV, pH 6.5, mean of fits in separate cells): 7.3 µM
- Mean ΔpIC50 = (pIC50_1 - pIC50_2) ([2]; D123H vs WT): 0.11
- nH, fit of the mean data to a Hill function ([2]; Fig. 4B): 0.8
- Hill value ([2]; VSTEP 80 mV): 0.95
- pIC50 ([2]; VSTEP 80 mV, calculated as log (IC50)): 5.56
- IC50 ([2]; read-out: IC50, fit of the mean data to a Hill function, Fig. 4B): 2.5 µM
- IC50 ([2]; read-out: Mean IC50 @ VSTEP, VSTEP 80 mV, pH 6.5, mean of fits in separate cells): 4.3 µM
- Mean ΔpIC50 = (pIC50_1 - pIC50_2) ([3]; H140A-D185H-H193A vs H140A-H193A): 0.38
- Hill value ([3]; VSTEP 100 mV): 1.05
- pIC50 ([3]; VSTEP 100 mV, calculated as log (IC50)): −3.15
- Mean ΔpIC50 = (pIC50_1 - pIC50_2) ([4]; E119H-H140A-D185H-H193A vs E119H-H140A-H193A): −0.25
- Mean ΔpIC50 = (pIC50_1 - pIC50_2) ([4]; E119H-H140A-D185H-H193A vs H140A-D185H-H193A): 1.75
- Hill value ([4]; VSTEP 120 mV): 0.72
- pIC50 ([4]; VSTEP 120 mV, calculated as log (IC50)): −4.90
- nH, fit of the mean data to a Hill function (human Hv1 D185A-H193A; Fig. 4D): 0.7
- Hill value (human Hv1 D185A-H193A; VSTEP 140 mV): 0.62
- pIC50 (human Hv1 D185A-H193A; VSTEP 140 mV, calculated as log (IC50)): −3.88
- IC50 (human Hv1 D185A-H193A; read-out: IC50, fit of the mean data to a Hill function, Fig. 4D): 99.2 µM
- Mean ΔpIC50 = (pIC50_1 - pIC50_2) (human Hv1 D112H; D112H vs WT): −2.1
- Hill value (human Hv1 D112H; VSTEP 130 mV, determined from tail current): 0.56
- pIC50 (human Hv1 D112H; VSTEP 130 mV, determined from tail current, calculated as log (IC50)): −2.96
- IC50 (human Hv1 D112H; read-out: Mean IC50 @ VSTEP, VSTEP 130 mV, pH 6.5, determined from tail current): 1140 µM
Structure (SMILES): [Cl-].[Cl-].[Zn+2] [Zn^2+, ZnCl2]
